The values below come from ChEMBL document CHEMBL1687924, “Antiviral activity of seed extract from Citrus bergamia towards human retroviruses” (Bioorg Med Chem, 2011).

Molecules are shown by their SMILES. Converted amounts (≈) assume the structure as drawn. The source made the active and inactive calls. No cut-off for these calls is given here.

Data set [1] concerns Human immunodeficiency virus 1. As to the kind of experiment: Antiviral activity against HIV1 infected in human PBMC assessed as inhibition of gag gene expression at 0.27 ug/ml after 5 days post infection by quantitative real time RT-PCR. In kind it is functional. The note with it: Human immunodeficiency virus 1, 120 h. On the technique in general: In qPCR the cycle at which signal appears reflects the starting amount.

Data set [2] in a line: Inhibition of Human T-cell leukemia/lymphoma virus type 1 reverse transcriptase activity infected in human MT2 cells assessed as level of p19 antigen. Format: cell-based, Human T-cell leukemia virus type I. As to conditions: Primate T-lymphotropic virus 1, MT2.
A short description of data set [3]: Cytotoxicity against human MOLT3 cells after 24 hrs by MTS assay. In kind it is cell-based, MOLT-3. Put shortly: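 MOLT-3 cells (1 × 10^4) were exposed for 1 day in RPMI with 5% FBS to seven concentrations (1 ng/ml–1 mg/ml). MTS formazan formation was read at 490 nm after 1 h with reagent. Mean CC50 comes from three independent experiments.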
Background: Tetrazolium assays rely on reduction of a dye to a coloured formazan, in cell work by metabolically active cells.

Data set [4] in a line: Cytotoxicity against PHA-stimutated human PBMC after 24 hrs by MTS assay. In kind it is cell-based. As to conditions: PHA-stimulated PBMC.
Data set [5] has as its system Human T-cell leukemia virus type I. As to the kind of experiment: Antiviral activity against Human T-cell leukemia/lymphoma virus type 1 infected in human PBMC assessed as inhibition of tax/rex gene expression at 22.93 ug/ml after 3 weeks post infection by quantitative real time RT-PCR. In kind it is functional. As to conditions: Primate T-lymphotropic virus 1, 504 h.

For data set [6] the test system is unchanged. Description: Antiviral activity against Human T-cell leukemia/lymphoma virus type 1 infected in human PBMC assessed as inhibition of tax/rex gene expression after 3 weeks post infection by quantitative real time RT-PCR. The note with it: Primate T-lymphotropic virus 1, 504 h. Format: functional, organism-based. Put shortly:
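PBMC infected with HTLV-1. Compounds were added at infection onset, then at half concentration on days 3, 7 and 10 pi; the vehicle was up to 0.5% methanol. Cells were harvested 3 weeks pi and debris removed on a density gradient. tax/rex mRNA was measured by SYBR RQ-PCR normalized to GUSB (2^-ΔΔCt). RQ-IC50 came from three experiments, each in triplicate.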

Data set [7] relates to Human immunodeficiency virus 1. Description: Antiviral activity against HIV1 infected in human PBMC assessed as inhibition of gag gene expression after 5 days post infection by quantitative real time RT-PCR. In kind it is functional, organism-based. As to conditions: Human immunodeficiency virus 1, 120 h. Put shortly: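 Donor PBMC (HIV-, HBV-, HCV-seronegative) stimulated overnight with PHA 2 µg/ml, then infected 2 h with clarified H9/HIV-1IIIB supernatant (20 ng/ml p24), then cultured with IL2 20 U/ml. Compounds added 4 h pre-infection and re-added daily at half concentration; vehicle ≤0.5% methanol. Harvest day 5; gag mRNA by SYBR RQ-PCR vs GUSB (2^-ΔΔCt); three experiments in triplicate; IC50.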

The subject of data set [8] is Human immunodeficiency virus 1. Description: Antiviral activity against HIV1 infected in human PBMC assessed as inhibition of gag gene expression at 0.23 ug/ml after 5 days post infection by conventional RT-PCR. As to conditions: Human immunodeficiency virus 1, 120 h.
For data set [9], the system named is Human T-cell leukemia virus type I. Description: Antiviral activity against Human T-cell leukemia/lymphoma virus type 1 infected in human PBMC assessed as inhibition of tax/rex gene expression at 0.27 ug/ml after 3 weeks post infection by quantitative real time RT-PCR. Format: functional. As to conditions: Primate T-lymphotropic virus 1, 504 h.
For data set [10] the test system is unchanged. As to the kind of experiment: Antiviral activity against Human T-cell leukemia/lymphoma virus type 1 infected in human PBMC assessed as inhibition of tax/rex gene expression at 10 ug/ml after 3 weeks post infection by quantitative real time RT-PCR. In kind it is functional, organism-based. The method in brief:
(§1)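 Compound was added to PBMC cultures at the onset of HTLV-1 infection and re-added at half concentration on days 3, 7 and 10 pi, with 0.5% methanol as vehicle control. Cells were harvested 3 weeks pi and debris removed on a density gradient. Tax/rex mRNA was quantified by SYBR Green RT-PCR (40 cycles, 95/60 °C) against GUSB using the comparative Ct method.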

The subject of data set [11] is Human immunodeficiency virus 1. As to the kind of experiment: Antiviral activity against HIV1 infected in human PBMC assessed as inhibition of gag gene expression at 10 ug/ml after 5 days post infection by quantitative real time RT-PCR. Format: functional, organism-based. Put shortly:
(§2)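 PBMC were stimulated overnight with 2 µg/ml PHA and infected for 2 h with clarified H9/HIV-1IIIB supernatant at 20 ng/ml p24. They were then cultured with IL-2 20 U/ml. Compound was added 4 h before infection and re-added daily at half concentration, with 0.5% methanol as vehicle control. At 5 days pi, gag mRNA was measured by SYBR Green RQ-PCR in triplicate, normalized to GUSB (2^-ΔΔCt).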

Data set [12] addresses Human immunodeficiency virus type 1 reverse transcriptase (Human immunodeficiency virus 1, UniProt Q72547). Description: Inhibition of HIV1 3B reverse transcriptase activity. The method in brief: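 Commercial purified HIV-1 RT replaced the virion lysate in the same cell-free reverse transcription/20-cycle amplification assay. RTIC50 came from band densitometry over three independent experiments, with no compound pre-activation.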

Data set [13] can be described thus: Ratio of zidovudine CC50 to compound CC50 for human MOLT3 cells. In kind it is ADME, cell-based, MOLT-3.
Data set [14] is described as follows: Ratio of Lamivudine CC50 to compound CC50 for human MOLT3 cells. In kind it is ADME, cell-based, MOLT-3.
Data set [15] is described as follows: Ratio of nevirapine CC50 to compound CC50 for human MOLT3 cells. In kind it is ADME, cell-based, MOLT-3.
The test system of data set [16] is Human T-cell leukemia virus type I. As to the kind of experiment: Antiviral activity against Human T-cell leukemia/lymphoma virus type 1 infected in human PBMC assessed as inhibition of tax/rex gene expression at 5 ug/ml after 3 weeks post infection by quantitative real time RT-PCR. Format: functional, organism-based. Put shortly: as §1
For data set [17], the system named is Human immunodeficiency virus 1. As to the kind of experiment: Antiviral activity against HIV1 infected in human PBMC assessed as inhibition of gag gene expression at 1 ug/ml after 5 days post infection by quantitative real time RT-PCR. Format: functional, organism-based. The method in brief: as §2
Data set [18] relates to Human T-cell leukemia virus type I. As to the kind of experiment: Ratio of IC50 for nevirapine to compound IC50 for Human T-cell leukemia/lymphoma virus type 1 reverse transcriptase activity.
The nature of data set [19]: Ratio of CC50 for PHA-stimulated human PBMC to IC50 for HIV1 infected in human PBMC.

The inhibition is how much of the control response was suppressed. One may read the IC50 as the concentration that gives 50% inhibition. What is called CC50 is the concentration giving 50% cytotoxicity. Low readings indicate harm at low concentration, high ones better tolerance by the cells. With `Cc1ccnc2c1NC(=O)c1cccnc1N2C1CC1` [NEVIRAPINE], the inhibition at 0.27 µg/mL in data set [1] worked out at 100%. In addition, in data set [2], the 50% inhibitory concentration (IC50) is more than 0.266 µg/mL. In addition, the CC50 at 24 h in data set [3] stood at 20.1 µg/mL (≈ 75.3 µM); in data set [4], 40.9 µg/mL (≈ 154 µM).
`Nc1ccn([C@@H]2CS[C@H](CO)O2)c(=O)n1` [LAMIVUDINE]: the inhibition at 22.93 µg/mL in data set [5] amounted to 100%. Also, the IC50 in data set [6] is 14.2 µg/mL (≈ 62.1 µM); in [7] it was 0.19 µg/mL (≈ 0.829 µM). The cytotoxic concentration (CC50) at 24 h was found to be 5.94 µg/mL (≈ 25.9 µM) in [3] and 53 µg/mL (≈ 231 µM) in [4]. For the same molecule, in data set [8], the inhibition at 0.23 µg/mL came out at 100%.
Take `Cc1cn([C@H]2C[C@H](N=[N+]=[N-])[C@@H](CO)O2)c(=O)[nH]c1=O` [ZIDOVUDINE]: the inhibition at 0.27 µg/mL in data set [9] and in [1] was 100% each time. Further, in [6], the IC50 came out at 0.16 µg/mL (≈ 0.599 µM). Further, the cytotoxic concentration (CC50) at 24 h in [3] turned out to be 3.24 µg/mL (≈ 12.1 µM); in data set [4], 31.2 µg/mL (≈ 117 µM).
Regarding `CC(=O)O[C@H]1CC(=O)OC(C)(C)[C@@H]2CC(=O)[C@]3(C)[C@H](CC[C@@]4(C)[C@@H](c5ccoc5)OC(=O)[C@H]5O[C@]543)[C@@]12C` [NOMILIN], the inhibition result in data set [10] and in data set [11] was “Active” in each case. Besides, the 50% inhibitory concentration (IC50) in data set [6] is 3.98 µg/mL (≈ 7.73 µM); in data set [7], 13 µg/mL (≈ 25.3 µM); in [2], 0.0026 µg/mL (≈ 0.00505 µM); in [12], 6.65 nM. The CC50 at 24 h is 756 µg/mL (≈ 1470 µM) in data set [3] and 692 µg/mL (≈ 1340 µM) in data set [4]. In addition, the values for the selectivity ratio in data set [13], in data set [14] and in data set [15] were 230, 130 and 40, respectively.
As for `CC1(C)O[C@H]2CC(=O)OC[C@]23[C@H]2CC[C@@]4(C)[C@H](c5ccoc5)OC(=O)[C@H]5O[C@]54[C@]2(C)C(=O)C[C@@H]13` [LIMONIN], the inhibition entry in data set [16] and in [17] was “Active” each time. Besides, the IC50 in [6] is 1.07 µg/mL (≈ 2.27 µM); in data set [7], 0.92 µg/mL (≈ 1.96 µM); in data set [2], 0.00031 µg/mL (≈ 0.000659 µM); in [12], 8.99 nM. The Ratio IC50 in [18] is more than 1000. For the same molecule, the CC50 at 24 h is 202 µg/mL (≈ 428 µM) in data set [3] and 452 µg/mL (≈ 960 µM) in data set [4]. In addition, the selectivity ratio in [13] was found to be 62; in [14], 33; in data set [15], 10. The “Ratio CC50/IC50” value in data set [19] came to 450.
